Compound activity from PubChem BioAssay.
DENV2 CPE rescue: inhibitors of DENV2 cytopathic effect; DENV2-infected cells, cytopathic effect rescue, plate reader; CPE inhibition, % at 9.99 µM; 350,000 compounds, 1.7% hits; AID 651640; in the data active means CPE inhibition above about 20%, passing the limit was not always enough; inconclusive means no clear call, values can overlap the other calls; tested in BHK-21 cells;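 further: 0% = median of neutral control wells and 100% = median of positive control wells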
ERAP1 HTS inh: blocks human ERAP1 aminopeptidase activity; inhibition, % at 10.7 µM; Q9NZ08; recombinant ERAP1, Leu-AMC fluorescence, 60 min; 340,000 compounds, 0.15% hits;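 active means mean replicate inhibition of at least 30%, or all replicates individually reaching that 30% level; inactive means mean below 30% and not every replicate reaching it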;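 further: 0% = neutral control wells and 100% = L-leucinethiol positive control wells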
F508del corr: CFTR F508del correction in bronchial cells; CFBE cells, YFP halide quenching; stimulated with forskolin plus potentiator P3; % fluorescence drop versus neutral controls; activity (quench increase), % at 7.58 µM; 350,000 compounds, 0.36% hits;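 active means mean added fluorescence quench of at least 8% versus neutral control, with both replicates also reaching 8%; inconclusive means only one of the mean or replicate conditions met; inactive means mean below 8% and not both replicates reaching 8%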;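 further: cells transiently co-express mutant CFTR-F508del with the halide-sensitive YFP; corrector assay measuring rescue of mutant channel to the surface after 24 h compound exposure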
FGF22 binding: FGF22 (human) thermal shift binding; Q9HCT0; recombinant FGF22 thermal shift, SYPRO orange fluorescence; percent of sucrose octasulfate shift, DMSO zero; activity (Tm shift, normalised), % at 9.99 µM; 340,000 compounds, 1.5% hits;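 active means mean Tm shift, scaled 0 neutral to 100 positive control, at about 1.3% or above, every replicate too, limit read from the data; inconclusive means no clear call, values can overlap the other calls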
Target sequence (Q9HCT0 whole entry, looked up): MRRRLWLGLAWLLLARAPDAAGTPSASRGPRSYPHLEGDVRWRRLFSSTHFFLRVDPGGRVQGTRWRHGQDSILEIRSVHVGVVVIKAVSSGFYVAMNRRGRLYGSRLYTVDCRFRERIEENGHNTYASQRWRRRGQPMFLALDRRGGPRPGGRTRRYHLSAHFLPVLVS
E-sel inducer: induces E-selectin expression in human endothelial cells; P16581; HUVEC E-selectin immunofluorescence imaging; normalized: neutral wells 0, TNF-alpha wells 100; activation, % at 7.58 µM; 260,000 compounds, 0.37% hits; AID 686992;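 active means mean E-selectin-positive cell signal at least 10% of the positive control, reached in at least 60% of replicates, without over 20% cell loss; inconclusive means no rule given, readout overlaps actives, possibly toxicity-flagged; inactive means the rest, including those meeting only one limit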
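Assay system: HUVEC, human umbilical vein endothelial cells / Amount: 3,000 HUVEC/well / Controls: TNF-alpha positive control, DMSO neutral control / Compound dosing: single concentration / Medium: EGM-2 over gelatin coat / Evaluation: percent E-selectin-positive cells / Signal: immunofluorescence imaging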
* hit, by the source's call; ? = inconclusive; . = no result shown. In the library only some 3.7% were active in any assay of this set; here they are far more common.

SMILES | DENV2 CPE rescue | ERAP1 HTS inh | F508del corr | FGF22 binding | E-sel inducer
CCC(=O)Nc1ccc2c(c1)OC[C@H](C)N(C(=O)CC)C[C@H](C)[C@@H](OC)CN(C)C2=O | 35* | 2 | -4 | . | 0
C[C@@H]1CN([C@H](C)CO)S(=O)(=O)c2ccc(C#Cc3ccccc3F)cc2O[C@H]1CN(C)CC1CCOCC1 | . | . | -1 | . | .
C[C@@H]1CN([C@@H](C)CO)C(=O)Cc2cc(N(C)C)ccc2O[C@@H]1CN(C)C(=O)Nc1ccccc1 | 2 | -1 | 4 | 0 | .
C[C@H](CO)N1C[C@H](C)[C@H](CN(C)S(C)(=O)=O)Oc2ncc(/C=C/c3ccccc3)cc2C1=O | 0 | 0 | 2 | 0 | -2
COc1ccccc1S(=O)(=O)N[C@H]1CC[C@@H](CCn2cc(C3CC3)nn2)O[C@H]1CO | -4 | 0 | -1 | 0 | 0
C[C@@H]1CN([C@@H](C)CO)C(=O)c2cc(NC(=O)c3ccncc3)ccc2O[C@@H]1CN(C)C(=O)Nc1ccc2c(c1)OCO2 | -3 | -3 | -1 | 0 | 15
CCOC(=O)[C@H]1[C@H]2COc3ccc(Br)cc3[C@H]2N2C(=O)CNC(=O)[C@@]12C | 62* | 5 | 0 | 0 | 0
C[C@H](CO)N1C[C@H](C)[C@@H](CN(C)C(=O)C2CCCCC2)Oc2cc(-c3ccc(C(=O)N(C)C)cc3)ccc2S1(=O)=O | -7 | -3 | -3 | 0 | 1
CCO[C@H]1OC(C(=O)N2CCN(Cc3ccc4c(c3)OCO4)CC2)=C[C@@H](C)[C@@H]1CCCO | -2 | -2 | -3 | 9.2* | 0
CN1C(=CC=C2C=C(I)C(=O)C(I)=C2)C(C)(C)c2ccccc21 | -5 | . | 9.6* | 0 | 163*
CCCC(=O)Nc1cc(C(=O)O)ccc1Sc1ccc(C)cc1 | 3 | 1 | -1 | 43* | 5
COC(=O)Cc1c(C)c2ccc(O)c(CNCc3ccc(OC)c(OC)c3)c2oc1=O | 0 | 97* | 2 | 0 | 0
COCC#Cc1cnc2c(c1)C(=O)N([C@@H](C)CO)C[C@@H](C)[C@H](CN(C)S(C)(=O)=O)O2 | 6 | 2 | -1 | 0 | 1
COc1cc(NC(=O)[C@@H](Cc2ccccc2)NC(=O)[C@H]2O[C@@H](n3ccc(N)nc3=O)[C@H](O)[C@@H]2O)cc(OC)c1OC | ? | -2 | -1 | 0 | 0
COc1ccc(-c2nc(CN3CCC(C(=O)N4CCOCC4)CC3)c(C)o2)c(OC)c1 | 44* | 0 | -1 | 0 | .
CCNS(=O)(=O)c1ccc(Br)c(C(=O)OC(C)C(=O)NCC2CCCCC2)c1 (stereo unspecified) | 43* | 6 | -3 | 0 | .
O=C(COC(=O)c1nc(Cl)ccc1Cl)c1ccccc1Cl | 7 | 4 | 1 | 0 | .
Cc1ccccc1NC(=S)Nn1cnnc1 | -4 | 5 | -3 | 0 | .
COc1ccccc1C(=O)C1CCCN(C(=O)c2cc(C(C)C)no2)C1 (stereo unspecified) | -6 | -2 | -2 | 0 | 7
OC[C@@H]1[C@@H](c2ccc(-c3cccc(F)c3)cc2)[C@@H]2CN(Cc3cncnc3)CCCCN12 | 47* | 3 | 3 | 0 | 0
COCCOC(=O)C1=C(C)NC(=S)NC1c1cccs1 (stereo unspecified) | 4 | 1 | -1 | 43* | -3
COc1ccc(CN(C)C[C@@H]2Oc3ccc(NC(=O)Nc4ccc(C(F)(F)F)cc4)cc3C(=O)N([C@H](C)CO)C[C@@H]2C)cc1 | 29* | -2 | -5 | 0 | 0
Cc1noc(C)c1NC(=O)Nc1cccc2c1O[C@@H](CN(C)S(=O)(=O)c1ccccc1)[C@@H](C)CN([C@@H](C)CO)C2=O | . | . | 2 | . | 0
COc1ccc(NC(=O)Nc2ccc3c(c2)C(=O)N([C@@H](C)CO)C[C@H](C)[C@@H](CN(C)C(=O)Nc2ccc(C(F)(F)F)cc2)OCCCC[C@H](C)O3)cc1 | 18 | -5 | -1 | 1 | 0
Clc1ccc(-c2cc(COc3ccccc3)on2)cc1 | -2 | 4 | . | 43* | .
SMILES | DENV2 CPE rescue | ERAP1 HTS inh | F508del corr | FGF22 binding | E-sel inducer
O=C(NCC[C@@H]1CC[C@H](NS(=O)(=O)c2ccc(F)cc2)[C@@H](CO)O1)c1ccc2c(c1)OCO2 | 13 | -3 | 1 | 0 | 0
O=C(CCc1nc2ccccc2c(=O)[nH]1)N1CCCc2ccccc21 | 53* | -1 | 1 | 0 | 1
CCCC(=O)Nc1ccc2c(c1)OC[C@H](C)N(Cc1ccccc1F)C[C@H](C)[C@@H](OC)CN(C)C2=O | 21* | -2 | -1 | 0 | 0
CCOc1ccc(CC(=O)N/N=C(\C)c2cccnc2)cc1OCC | 78* | 2 | 0 | 0 | -1
O=C(COC(=O)COc1ccccc1)NCCc1ccccc1 | 7 | 1 | -1 | 0 | 0
C[C@@H]1CN([C@H](C)CO)C(=O)c2cc(NS(=O)(=O)c3cn(C)cn3)ccc2O[C@@H](C)CCCCO[C@H]1CN(C)S(=O)(=O)c1ccc(F)cc1 | -8 | -1 | -1 | 0 | .
CC(=O)N(C)c1ccc(NC(=O)C(Sc2ccccc2)c2ccccc2)cc1 (stereo unspecified) | 4 | 1 | 0 | . | 5
